L major viab = Leishmania major promastigote growth inhibition, primary screen; Leishmania major promastigotes, resazurin fluorescence viability; inhibition, % at 10 µM; 200,000 compounds, 9% hits; in the data active = inhibition above about 50%;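 note: promastigotes grown with compound for 44 hours at 28 °C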
HSF1 inhib = HSF1 inhibitors in luciferase reporter cells, primary screen, cell-based, NIH3T3, luminescence; NIH3T3-HGL HSE-luciferase, MG132-induced, luminescence 8 h; active compounds read low; activity change, negative = inhibition, % at 7.5 µM (by protocol); 300,000 compounds, 0.77% hits; AID 2098, 2009;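 active = more than half of replicate wells show activity change below -50%, luminescence cut by over half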;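 note: luciferase reports HSF-1 transcriptional activity via heat shock element; 0% = median of DMSO wells and -100% = zero luminescence signal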
HSF-1 act = HSF-1 activators, primary screen, NIH3T3-HGL cells, MG132 stress, luminescence, single point; NIH3T3-HGL HSF-1 luciferase reporter, 8 h; 100% = twice DMSO control signal; activation, % at 9 µM; 300,000 compounds, 1.7% hits; AID 504408, 2011;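 active = mean replicate activation of at least 50% with a set share of replicates each reaching 50%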;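 note: 0% = median of the neutral control wells and 100% = twice that signal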
T cruzi inh = inhibitors of intracellular T. cruzi growth, primary screen, luminescence, NIH3T3 host cells | T. cruzi beta-gal in NIH3T3, 90 h | inhibition, % (test concentration not listed) | 300,000 compounds, 1.4% hits | AID 1885, 2009;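 active = mean inhibition across valid replicates above about 55%, limit read from the data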;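 note: signal also drops with host cell toxicity which is not excluded here; 0% = plate median of DMSO wells and 100% = zero luminescence signal; higher percent means less beta-gal luminescence so fewer parasites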
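Assay system: NIH/3T3 host cells with β-galactosidase reporter T. cruzi; input: 5,000 host fibroblasts per well; compound: single 50 nL compound addition per well in DMSO; timing: ≥90 h infection period, 3 h prior cell attachment; measured by: GalScreen β-gal luminescence, detergent lysis, 60 min; evaluation: percent inhibition of parasite-derived β-gal signal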
Hsp70 act = Hsp70 transcriptional activators, primary screen, cell-based, HeLa, Hsp70 promoter luciferase, luminescence, 10 µM | HeLa Hsp70 promoter luciferase reporter; scaled: vehicle 0, proteasome-inhibitor control 100% | activation, % at 10 µM | 200,000 compounds, 0.04% hits | AID 1203, 2008;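 active = activation above the mean across all tested compounds plus 3 SD, cutoff set per campaign, cut at about 5.5% in these data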;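 note: 100% = MG132 at 30 µM as the positive control and 0% = DMSO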
The depositor's hits bear a star; nt = not tested or not shown. The sample as a whole holds a higher share of hits than the screen did.

SMILES	L major viab	HSF1 inhib	HSF-1 act	T cruzi inh	Hsp70 act
COCCn1c(-c2ccco2)csc1=Nc1cccnc1	-10	1	5	-6	0
CCc1ccc(OCc2n[nH]c(=S)n2C(C)CCCC(C)C)cc1 (centres undefined)	8	3	16	19	0
CC(C)CC(c1nnnn1C1CCCC1)N1CCC(C(N)=O)CC1 (centres undefined)	-3	-6	12	-4	0
CCOC(=O)/C(C#N)=C/c1cc(C)n(-c2ccccc2)c1C	-5	-70*	-74	32	0
O=C(c1ccc(OC2CCN(CCO)CC2)cc1)N1CCCC1	nt	-5	-21	-4	nt
Cc1ccnc(NC(=O)c2cccc(S(=O)(=O)N3CCN(c4ccc(F)cc4)CC3)c2)c1	nt	8	15	44	nt
CCOc1cc(/C=N/n2cnnc2)ccc1OS(=O)(=O)c1ccc(C)cc1	79*	1	0	45	0
CCc1cccc(OCC(=O)Nc2cc(S(=O)(=O)N3CCOCC3)ccc2N2CCCC2)c1	nt	11	3	23	nt
CC(C)N1CCc2c(sc(NC(=O)c3nc4ccccc4s3)c2C(N)=O)C1	24	-3	-5	7	0
CCN(CC)C(=O)C1CCCN(c2ccc([N+](=O)[O-])cc2/C=N/NC(=O)c2ccccc2)C1 (centres undefined)	12	1	-3	-6	0
c1ccc(COc2ccc(OCCn3cncn3)cc2)cc1	-5	11	26	-17	0
COc1ccc(C(c2nnnn2Cc2ccccc2)N2CCN(C(=O)c3ccco3)CC2)cc1 (centres undefined)	58*	-3	14	22	0
COc1ccc(NC(=O)COc2ccc(CNCCCN3CCOCC3)cc2OC)cc1	-2	0	1	29	0
CCOc1ccc(C(=O)NCC(c2ccco2)N2CCOCC2)cc1 (centres undefined)	nt	-2	8	-9	nt
CN=c1scc(-c2ccccc2F)n1/N=C/c1ccc[nH]1	12	-87*	-90	44	0
Cc1ccc(C(=O)O)c(C(=O)Nc2nc3ccccc3s2)c1	nt	-5	19	-8	nt
CC1CN(C(=O)COc2ccc3ccccc3c2Br)CC(C)O1 (centres undefined)	nt	6	47	6	nt
CCO[C@H]1OC(C(=O)N2CCN(C)CC2)=C[C@@H](C2CC2)[C@@H]1CCCO	0	-2	5	-21	0
CC(C)(C)c1ccccc1OCC(=O)Nc1ccccc1C(=O)NCc1cccnc1	nt	3	24	62*	nt
COc1ccccc1CCNC(=O)CCn1nc(C)c2c(C)n(-c3ccccc3)nc2c1=O	nt	3	1	11	nt
COc1cc(CNCCSc2nnnn2C)cc(Br)c1OCc1ccccc1	56*	7	4	36	0
Cc1cc(Cl)c2oc(C(=O)N(C)CCc3cnn(C)c3)c(C)c2c1	nt	22	25	11	nt
COc1ccccc1NS(=O)(=O)c1ccc(NC(=O)Cc2cccs2)cc1	2	14	58*	-29	0
CCN(CC)c1ccc(NC(=O)CCNC(=O)c2ccco2)cc1	90*	-11	-17	-2	0
Cc1cc(C)c2c(N)c(C(=O)c3ccc(Cl)cc3Cl)sc2n1	100*	-27	-31	39	-1
SMILES	L major viab	HSF1 inhib	HSF-1 act	T cruzi inh	Hsp70 act
CN1CCC(OC(=O)c2ccc(Br)cc2)CC1	85*	-9	-6	62*	0
Cc1ccc(C)c(NC(=O)CSc2nncn2C)c1	nt	-1	-14	-4	nt
Cc1ccccc1NC(=S)N(CCc1c(C)[nH]c2ccc(F)cc12)Cc1ccncc1	98*	-2	-4	30	0
O=C(NCCC1=CCCCC1)C(=O)NCC(c1ccco1)N1CCN(c2ccc(F)cc2)CC1 (centres undefined)	80*	2	10	-17	-1
Cc1ccc2c(c1)cc1c(=O)n(CC(=O)N3CCCC3)nc(C)n12	nt	3	5	-12	nt
CCOC(=O)c1c(N2C(=O)C3C4C=CC(O4)C3C2=O)sc2c1CCCC2 (centres undefined)	-5	68	104*	-20	0
O=C(/C=C/c1ccccc1)N1CCC(Cc2ccccc2)CC1	-4	28	39	4	0
C=C(C)CSc1nc2nc(C)c(Br)cc2[nH]1	5	4	-12	-1	0
Cc1nn(C(=O)Cn2cc([N+](=O)[O-])cn2)c(C)c1Cl	-7	-8	-5	-6	0
COCCCC1CCN(C(=O)c2cc(COc3cc(C)ccc3C)on2)CC1	nt	25	54*	16	nt
OC(COc1ccc(Cl)cc1)CN1C2=NCCCN2c2ccccc21 (centres undefined)	63*	-12	-25	17	0
OCCCNc1ncnc2oc(-c3ccccc3)c(-c3ccccc3)c12	nt	-4	-10	23	nt
CC(C)(C)C(=O)Cn1c(=N)n(Cc2ccccc2)c2ccccc21	58*	7	10	30	0
COc1ccc2c(C)cc3nncn3c2c1	12	-3	0	-15	0
Clc1ccc(-c2nc(NCCN3CCOCC3)c3ccccc3n2)cc1	62*	19	24	25	0
CCCc1cc2c(OC(=O)CC)c(-c3ccc(C(=O)OCC)o3)c(=O)oc2cc1OC	-5	8	-2	-1	0
N#CCOc1nc(N2CCCC2)nc(N2CCCC2)n1	97*	-2	13	0	0
Cc1ccc2oc(=O)n(CC(=O)OC(C)C)c2c1	-1	1	-1	-8	0
Cc1cccn2cc(COc3ccc(-c4ccccc4)cc3)nc12	7	36	69*	21	0
CCN1CCN(CC(O)COc2ccc(C)c(C)c2)CC1 (centres undefined)	84*	-2	-4	-2	0
Cc1cc(C(=O)Nc2ccc(F)cc2)c2ccccc2n1	nt	3	2	-11	nt
CCOc1ccccc1N1CCN(S(=O)(=O)c2ccc3c4c(cccc24)C(=O)N3)CC1	74*	5	24	13	0
COc1ccc(COc2cc(-c3cccc(OC)c3)nc3ccc(NC(=O)c4ccc(N(C)C)cc4)cc23)cc1	84*	-21	-38	6	0
CSc1ccc(CN2CCN(C(=O)c3ccc([N+](=O)[O-])cc3)CC2)cc1	69*	1	-7	17	0
CC(=O)Nc1cccc(C(=O)/C=C/c2ccc(/C=C/C(=O)c3cccc(NC(C)=O)c3)cc2)c1	80*	15	28	-4	0
COc1ccc(C(=O)Cn2nnc(-c3ccccc3-n3cnnn3)n2)cc1	-8	-2	6	2	0
CCc1nnc(NC(=O)CSc2nnc(-c3ccc(NS(=O)(=O)c4ccccc4)cc3)o2)s1	-2	-5	3	-5	0
Cc1ccc(C2CC(c3ccccc3)=NN2c2ccccc2)o1 (centres undefined)	100*	2	4	-19	0

Screens: PubChem BioAssay, several laboratories
